Assay [1] is described as follows: Antiinflammatory activity in human neutrophils assessed as inhibition of IL8-induced chemotaxis preincubated for 10 mins. It counts as functional, cell-based. The note with it: Neutrophil. The procedure, abridged: (§1)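 Neutrophils from healthy donors' blood, isolated by dextran sedimentation, Ficoll–Paque centrifugation and hypotonic red-cell lysis, held in KRPG pH 7.4 at room temperature. Cells preincubated with compound 10 min. 48-well microchemotaxis chamber; compound in the upper compartment at 10^-12 to 10^-6 M in KRPG with 1 mg/mL BSA. Attractant in the lower compartment: fMLP-OMe 10 nM or CXCL8/IL8 1 nM.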

Assay [2] in a line: Antiinflammatory activity in human neutrophils assessed as inhibition of fMLP-OMe-induced chemotaxis preincubated for 10 mins. It counts as functional, cell-based. To be noted: Neutrophil. The gist of the method: as §1
Assay [3] is filed under the species Homo sapiens. Put plainly: Induction of Akt phosphorylation in fMLP-OMe-stimulated human neutrophils.
The species entered for assay [4] is Homo sapiens. Put plainly: Induction of Akt phosphorylation in IL8-stimulated human neutrophils.

Calls of active or inactive are those of the source. No cut-off for these calls is given here. A value given as a limit tells only on which side of the number the result lay.

Usually IC50 stands for the concentration that inhibits the measured activity by half.

For `O=C(Nc1cccc(F)c1)N1c2ccnn2CC1c1ccccc1` (stereo not drawn), the IC50 in assay [1] is > 1 µM; in assay [2], 0.0121 µM.

Take `O=C(Nc1cccc2ccccc12)N1c2ccnn2CC1c1ccccc1` (stereo not drawn): the half-inhibitory concentration (IC50) in assay [1] and in assay [2] was > 1 µM in each case.

Turning to `CCOC(=O)c1cnn2c1N(C(=O)Nc1ccccc1)C(c1ccccc1)C2` (stereo not drawn), the IC50 in assay [1] was > 1 µM; in assay [2], 0.098 µM.

As for `O=C(Nc1ccc(F)cc1)N1c2ccnn2CC1c1ccccc1` (stereo not drawn), the IC50 in assay [1] was > 1 µM; in assay [2], 0.095 µM.

With `CCOC(=O)c1cnn2c1N(C(=O)Nc1cccc(F)c1)C(c1ccccc1)C2` (stereo not drawn), the concentration for half-maximal inhibition (IC50) in assay [1] was determined as 0.111 µM; in assay [2], 0.0092 µM.

For `O=C(c1cnn2c1N(C(=O)Nc1ccccc1)C(c1ccccc1)C2)N1CCCCC1` (stereo not drawn), the IC50 in assay [1] is > 1 µM; in assay [2], 0.98 µM.

As for `O=C(Nc1ccccc1F)N1c2ccnn2CC1c1ccccc1` (stereo not drawn), the half-inhibitory concentration (IC50) in assay [1] is > 1 µM; in assay [2], 0.0054 µM.

Consider `O=C(NC1CC1)c1cnn2c1N(C(=O)Nc1cccc(F)c1)C(c1ccccc1)C2` (stereo not drawn), for which the values for the IC50 in assay [1] and in assay [2] were > 1 µM and 0.138 µM, respectively.

`O=C(NC1CC1)c1cnn2c1N(C(=O)Nc1ccccc1)C(c1ccccc1)C2` (stereo not drawn): the IC50 in assay [1] stood at 0.0132 µM; in assay [2], 0.123 µM.

For the compound `O=C(c1cnn2c1N(C(=O)Nc1cccc(F)c1)C(c1ccccc1)C2)N1CCCCC1` (stereo not drawn), the IC50 came to 0.0012 µM in assay [1] and 0.0055 µM in assay [2].

As to `NC(=O)c1cnn2c1N(C(=O)Nc1ccc(F)cc1)C(c1ccccc1)C2` (stereo not drawn), the IC50 in assay [1] was 0.484 µM; in assay [2], 0.0114 µM.

As for `CCOC(=O)c1cnn2c1N(C(=O)Nc1cccc3ccccc13)C(c1ccccc1)C2` (stereo not drawn), the IC50 in assay [1] turned out to be 0.206 µM; in assay [2], 0.0138 µM.

On to `O=C(Nc1ccccc1)N1c2ccnn2CC1c1ccccc1` (stereo not drawn), for which the IC50 is > 1 µM in assay [1] and 0.0048 µM in assay [2].

In the case of `CCOC(=O)c1cnn2c1N(C(=O)Nc1ccccc1F)C(c1ccccc1)C2` (stereo not drawn), the results for the IC50 in assay [1] and in assay [2] were 0.0075 µM and 0.116 µM, respectively.

As for `CCOC(=O)c1cnn2c1N(C(=O)Nc1ccc(F)cc1)C(c1ccccc1)C2` (stereo not drawn), the half-maximal inhibitory concentration (IC50) in assay [1] was > 1 µM; in assay [2], 0.0103 µM.

Consider `NC(=O)c1cnn2c1N(C(=O)Nc1cccc(F)c1)C(c1ccccc1)C2` (stereo not drawn), for which the figures for the IC50 in assay [1] and in assay [2] were 0.0012 µM and 0.0039 µM, respectively. For the same compound, the outcome in assay [3] and in assay [4] was inactive.

For the compound `NC(=O)c1cnn2c1N(C(=O)Nc1cccc3ccccc13)C(c1ccccc1)C2` (stereo not drawn), the half-inhibitory concentration (IC50) in assay [1] was > 1 µM; in assay [2], 0.11 µM.

Turning to `NC(=O)c1cnn2c1N(C(=O)Nc1ccccc1F)C(c1ccccc1)C2` (stereo not drawn), the IC50 is 0.0062 µM in assay [1] and > 1 µM in assay [2].

The record behind these values is ChEMBL document CHEMBL1926579, “N-Aryl-2-phenyl-2,3-dihydro-imidazo[1,2-b]pyrazole-1-carboxamides 7-substituted strongly inhibiting both fMLP-OMe- and IL-8-induced human neutrophil chemotaxis” (Eur J Med Chem, 2012).
